# Experimental data from ChEMBL document CHEMBL1671620, “Mutations in the fks1 gene in Candida albicans, C. tropicalis, and C. krusei correlate with elevated caspofungin MICs uncovered in AM3 medium using the method of the European Committee on Antibiotic Susceptibility Testing” (2008).
# Key:
# [1] = tested on: Candida albicans; assay: Antifungal activity against Candida albicans isolate 15 expressing wild type 1,3-beta-glucan synthase grown on AM3 media after 48 hrs by EUCAST microdilution method; type: functional; conditions: isolate 15, 24 h, in the assay text read “24 hrs” for “48 hrs”
# Outline: (§1)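 EUCAST (AFST-EUCAST) broth microdilution with caspofungin at 0.015 to 8 μg/ml final, in AM3 with glucose added to 2% final. Final inoculum was 10⁵ yeast cells/ml, with microplates prepared in batches and stored at −20°C. Plates were incubated at 35°C in humid ambient air and read spectrophotometrically after shaking at 24 h and 48 h. MIC was ≥50% growth reduction versus drug-free well; 90% end point also read at both times.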
# [2] = tested on: Candida albicans; assay: Antifungal activity against Candida albicans isolate 5 expressing wild type 1,3-beta-glucan synthase grown on AM3 media after 48 hrs by EUCAST microdilution method; type: functional; conditions: isolate 5, 24 h, in the assay text read “after 24 hrs” for “after 48 hrs”; outline: as §1
# [3] = tested on: Candida albicans; assay: Antifungal activity against Candida albicans isolate 12 expressing wild type 1,3-beta-glucan synthase grown on AM3 media after 48 hrs by EUCAST microdilution method; type: functional; conditions: isolate 12, 24 h, in the assay text read “after 24 hrs” for “after 48 hrs”; outline: as §1
# [4] = tested on: Candida albicans; assay: Antifungal activity against Candida albicans isolate 4 expressing wild type 1,3-beta-glucan synthase grown on RPMI media after 24 hrs by EUCAST microdilution method; conditions: isolate 4, 24 h
# [5] = tested on: Candida albicans; assay: Antifungal activity against Candida albicans isolate 8 expressing wild type 1,3-beta-glucan synthase grown on RPMI media after 24 hrs by EUCAST microdilution method; conditions: isolate 8, 24 h
# [6] = tested on: Candida albicans; assay: Antifungal activity against Candida albicans isolate 16 expressing wild type 1,3-beta-glucan synthase grown on RPMI media after 24 hrs by EUCAST microdilution method; conditions: isolate 16, 24 h
# [7] = tested on: Candida albicans; assay: Antifungal activity against Candida albicans isolate 17 expressing wild type 1,3-beta-glucan synthase grown on RPMI media after 24 hrs by EUCAST microdilution method; conditions: isolate 17, 24 h
# [8] = tested on: Candida albicans; assay: Antifungal activity against Candida albicans isolate B311 expressing wild type 1,3-beta-glucan synthase grown on RPMI media after 24 hrs by EUCAST microdilution method; conditions: isolate B311, 24 h
# [9] = tested on: Candida albicans; assay: Antifungal activity against Candida albicans isolate 20 harboring 1,3-beta-glucan synthase HS1 point mutant grown on AM3 media after 24 hrs by EUCAST microdilution method; conditions: isolate 20, 24 h
# [10] = tested on: Candida albicans; assay: Antifungal activity against Candida albicans isolate 24 harboring 1,3-beta-glucan synthase HS1 point mutant grown on AM3 media after 24 hrs by EUCAST microdilution method; conditions: isolate 24, 24 h
smiles,measurement,setting,value
CC[C@H](C)C[C@H](C)CCCCCCCCC(=O)N[C@H]1C[C@@H](O)[C@@H](NCCN)NC(=O)[C@@H]2[C@@H](O)CCN2C(=O)[C@H]([C@H](O)CCN)NC(=O)[C@H]([C@H](O)[C@@H](O)c2ccc(O)cc2)NC(=O)[C@@H]2C[C@@H](O)CN2C(=O)[C@H]([C@@H](C)O)NC1=O [CASPOFUNGIN],MIC,[1],0.03 µg/mL
same,MIC,[2],0.03 µg/mL
same,MIC,[3],0.03 µg/mL
same,MIC,[4],0.5 µg/mL
same,MIC,[5],0.5 µg/mL
same,MIC,[6],0.5 µg/mL
same,MIC,[7],0.5 µg/mL
same,MIC,[8],0.5 µg/mL
same,MIC,[9],2 µg/mL
same,MIC,[10],16 µg/mL
